Laboratory results as given in ChEMBL document CHEMBL3259628, “Discovery of novel 2-((pyridin-3-yloxy)methyl)piperazines as α7 nicotinic acetylcholine receptor modulators for the treatment of inflammatory disorders” (J Med Chem, 2014).
Calls of active or inactive are those of the source. The calls are words filed in the database; no cut-off is given here.

Assays:
Cytochrome P450 3A4 = Cytochrome P450 3A4 (Homo sapiens, UniProt P08684); assay: Inhibition of CYP3A4 (unknown origin); format: ADME
In short: (§1)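 Each of five Cyp isoforms assayed with single probe substrates rather than a substrate cocktail. Run in duplicate at Cerep. IC50 lines come from a 5-concentration titration curve.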

[1] = Clearance in rat at 1 mg/kg, iv; format: ADME, organism-based; design: dose 1 mg/kg, route intravenous; settings: in vivo
Mus musculus [2] = assay: (§2) Antiinflammatory activity against ovalbumin-induced allergic lung inflammation BALB/c mouse model assessed as reduction in neutrophils in brochoalveolar lavage fluid at 30 mg/kg, po bid administered on day 29 to 31 post ovalbumin challenge measured 8 hrs post last challenge relative to vehicle-treated control; format: functional, organism-based; design: dose 30 mg/kg; settings: Bronchoalveolar lavage
In short: (§3)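 Balb/c mice sensitized with ovalbumin by IP injection on days 1 and 14, then challenged intranasally with 100 μg ovalbumin on days 29, 30 and 31. Compound in saline given orally starting 30 min before each challenge; groups of six mice. Sham groups were saline-sensitized and allergen-challenged. BAL taken 8 h after the last challenge, with differential cell counts on slides.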

Mus musculus [3] = assay: as §2, with “total blood cells” for “neutrophils”, “5” for “30”; format: functional; in short: as §3
[4] = Cmax in mouse at 5 mg/kg, po; format: ADME, organism-based; design: dose 5 mg/kg, route oral; settings: in vivo
Mus musculus [5] = assay: as §2, with “total blood cells” for “neutrophils”; format: functional, organism-based; design: dose 30 mg/kg; in short: as §3
[6] = Half life in mouse at 5 mg/kg, po; format: ADME, organism-based; design: dose 5 mg/kg, route oral; settings: in vivo
[7] = Cmax in rat at 15 mg/kg, po; format: ADME, organism-based; design: dose 15 mg/kg, route oral; settings: in vivo
Cytochrome P450 2C9 = Cytochrome P450 2C9 (Homo sapiens, UniProt P11712); assay: Inhibition of CYP2C9 (unknown origin); format: ADME; in short: as §1
Chain of Cytochrome P450 2C9 (P11712 whole entry): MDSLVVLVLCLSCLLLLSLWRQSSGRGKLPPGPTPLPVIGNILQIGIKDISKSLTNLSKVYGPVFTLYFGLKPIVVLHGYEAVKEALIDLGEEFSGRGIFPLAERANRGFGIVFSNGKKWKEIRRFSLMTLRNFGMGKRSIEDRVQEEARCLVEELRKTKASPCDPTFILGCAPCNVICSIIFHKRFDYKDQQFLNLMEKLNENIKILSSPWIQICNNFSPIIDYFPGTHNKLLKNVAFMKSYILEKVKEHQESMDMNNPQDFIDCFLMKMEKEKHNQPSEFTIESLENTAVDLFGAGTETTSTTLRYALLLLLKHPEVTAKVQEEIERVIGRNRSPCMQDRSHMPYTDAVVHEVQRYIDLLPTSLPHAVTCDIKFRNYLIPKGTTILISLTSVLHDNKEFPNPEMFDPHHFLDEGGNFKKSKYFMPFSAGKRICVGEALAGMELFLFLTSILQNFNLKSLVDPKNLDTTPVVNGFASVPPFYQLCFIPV

Mus musculus [8] = assay: as §2, with “eosinophils” for “neutrophils”, “5” for “30”; format: functional; in short: as §3
Cytochrome P450 1A2 = Cytochrome P450 1A2 (Homo sapiens, UniProt P05177); assay: Inhibition of CYP1A2 (unknown origin); format: ADME; in short: as §1
Chain of Cytochrome P450 1A2 (P05177 whole entry): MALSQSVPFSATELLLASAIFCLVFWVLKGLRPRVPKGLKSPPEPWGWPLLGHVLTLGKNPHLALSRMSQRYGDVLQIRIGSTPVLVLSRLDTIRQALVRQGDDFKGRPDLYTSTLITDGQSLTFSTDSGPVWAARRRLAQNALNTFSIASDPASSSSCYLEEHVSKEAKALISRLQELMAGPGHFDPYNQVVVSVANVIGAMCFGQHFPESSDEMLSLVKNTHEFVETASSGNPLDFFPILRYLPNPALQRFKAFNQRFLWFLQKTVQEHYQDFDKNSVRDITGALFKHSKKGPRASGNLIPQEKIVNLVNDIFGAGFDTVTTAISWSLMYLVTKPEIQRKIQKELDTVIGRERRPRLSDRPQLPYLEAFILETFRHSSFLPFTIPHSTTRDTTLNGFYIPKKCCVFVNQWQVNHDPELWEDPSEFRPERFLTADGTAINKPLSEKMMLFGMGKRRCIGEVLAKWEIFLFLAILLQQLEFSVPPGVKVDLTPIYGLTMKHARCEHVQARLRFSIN

Mus musculus [9] = assay: as §2, with “eosinophils” for “neutrophils”; format: functional, organism-based; design: dose 30 mg/kg; in short: as §3
Mus musculus [10] = assay: as §2, with “total blood cells” for “neutrophils”, “0.2” for “30”; format: functional, organism-based; design: dose 0.2 mg/kg; in short: as §3
[11] = Oral bioavailability in rat at 15 mg/kg; format: ADME, organism-based; settings: in vivo
Mus musculus [12] = assay: as §2, with “total blood cells” for “neutrophils”, “1” for “30”; format: functional; in short: as §3
Mus musculus [13] = assay: as §2, with “5” for “30”; format: functional; settings: Bronchoalveolar lavage; in short: as §3
[14] = Half life in rat at 1 mg/kg, iv; format: ADME, organism-based; design: dose 1 mg/kg, route intravenous; settings: in vivo
Cytochrome P450 2C19 = Cytochrome P450 2C19 (Homo sapiens, UniProt P33261); assay: Inhibition of CYP2C19 (unknown origin); format: ADME; in short: as §1
Chain of Cytochrome P450 2C19 (P33261 whole entry): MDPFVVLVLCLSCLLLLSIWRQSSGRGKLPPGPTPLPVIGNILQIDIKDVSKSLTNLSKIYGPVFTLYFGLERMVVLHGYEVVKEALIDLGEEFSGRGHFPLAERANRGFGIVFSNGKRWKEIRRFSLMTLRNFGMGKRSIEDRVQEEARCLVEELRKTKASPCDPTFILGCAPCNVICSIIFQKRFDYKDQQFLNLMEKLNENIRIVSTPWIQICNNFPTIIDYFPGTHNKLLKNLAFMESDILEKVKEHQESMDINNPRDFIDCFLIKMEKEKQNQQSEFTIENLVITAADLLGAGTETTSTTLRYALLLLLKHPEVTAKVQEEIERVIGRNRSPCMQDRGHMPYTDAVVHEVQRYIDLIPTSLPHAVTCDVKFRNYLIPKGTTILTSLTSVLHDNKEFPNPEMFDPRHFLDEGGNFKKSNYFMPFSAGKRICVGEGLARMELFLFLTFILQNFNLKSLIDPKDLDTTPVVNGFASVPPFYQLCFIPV

[15] = target: Voltage-gated inwardly rectifying potassium channel KCNH2 (Homo sapiens, UniProt Q12809); assay: Inhibition of human ERG by whole-cell voltage clamp assay
Chain of Voltage-gated inwardly rectifying potassium channel KCNH2 (Q12809 whole entry): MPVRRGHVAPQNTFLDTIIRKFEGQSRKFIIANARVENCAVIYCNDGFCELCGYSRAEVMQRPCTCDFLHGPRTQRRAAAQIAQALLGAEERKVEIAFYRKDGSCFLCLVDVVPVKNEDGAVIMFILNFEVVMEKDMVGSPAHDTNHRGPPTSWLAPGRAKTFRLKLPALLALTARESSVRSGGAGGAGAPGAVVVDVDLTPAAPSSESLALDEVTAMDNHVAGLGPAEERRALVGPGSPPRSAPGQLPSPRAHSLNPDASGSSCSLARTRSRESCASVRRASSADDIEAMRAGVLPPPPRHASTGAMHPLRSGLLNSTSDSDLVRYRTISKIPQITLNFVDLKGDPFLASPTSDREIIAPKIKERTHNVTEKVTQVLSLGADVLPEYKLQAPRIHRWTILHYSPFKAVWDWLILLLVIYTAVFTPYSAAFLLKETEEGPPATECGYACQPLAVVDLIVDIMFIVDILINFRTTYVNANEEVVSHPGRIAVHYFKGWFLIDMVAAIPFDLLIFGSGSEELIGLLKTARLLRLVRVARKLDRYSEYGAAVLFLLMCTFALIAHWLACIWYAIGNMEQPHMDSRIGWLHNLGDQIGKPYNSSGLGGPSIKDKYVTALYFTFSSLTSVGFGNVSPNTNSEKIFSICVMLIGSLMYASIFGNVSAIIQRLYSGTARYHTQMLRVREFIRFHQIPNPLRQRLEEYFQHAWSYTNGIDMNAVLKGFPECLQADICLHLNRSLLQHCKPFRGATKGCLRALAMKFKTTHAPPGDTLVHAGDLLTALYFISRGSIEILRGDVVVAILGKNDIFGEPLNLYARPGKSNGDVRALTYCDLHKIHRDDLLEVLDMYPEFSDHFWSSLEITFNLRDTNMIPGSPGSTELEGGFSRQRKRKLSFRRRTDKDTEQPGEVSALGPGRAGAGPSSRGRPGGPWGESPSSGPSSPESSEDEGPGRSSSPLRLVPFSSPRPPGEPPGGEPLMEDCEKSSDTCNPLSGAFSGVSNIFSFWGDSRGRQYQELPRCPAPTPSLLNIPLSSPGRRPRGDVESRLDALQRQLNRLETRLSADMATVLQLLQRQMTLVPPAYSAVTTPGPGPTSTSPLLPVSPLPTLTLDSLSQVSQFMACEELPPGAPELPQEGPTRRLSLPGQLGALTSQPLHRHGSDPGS

[16] = Ratio of drug uptake in brain to plasma in iv dosed mouse measured after 5 to 30 mins; format: ADME, organism-based; settings: brain and plasma, read-out: BPR
[17] = target: Neuronal acetylcholine receptor; alpha4/beta2 (Homo sapiens, UniProt P17787+P43681); assay: Inhibition of human alpha4beta2 nAChR at 10 uM by binding assay
[18] = Half life in mouse at 1 mg/kg, iv; format: ADME, organism-based; design: dose 1 mg/kg, route intravenous; settings: in vivo
Mus musculus [19] = assay: as §2, with “1” for “30”; format: functional; settings: Bronchoalveolar lavage; in short: as §3
[20] = Oral bioavailability in mouse at 5 mg/kg; format: ADME, organism-based; settings: in vivo
Rattus norvegicus = organism: Rattus norvegicus; assay: Inhibition of rat sodium channel site 2 at 10 uM
In short: (§4)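 Receptor, ion channel and transporter binding panel run at Cerep in duplicate. Percent inhibition measured at 10 μM compound.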

[21] = Half life in rat at 15 mg/kg, po; format: ADME, organism-based; design: dose 15 mg/kg, route oral; settings: in vivo
[22] = target: Neuronal acetylcholine receptor subunit alpha-7 (Rattus norvegicus, UniProt Q05941); assay: Inhibition of biotinylated alpha-bungarotoxin binding to alpha7 nAChR in rat PC12 cells by FACS analysis; format: cell-based, PC-12
Chain of Neuronal acetylcholine receptor subunit alpha-7 (Q05941 whole entry): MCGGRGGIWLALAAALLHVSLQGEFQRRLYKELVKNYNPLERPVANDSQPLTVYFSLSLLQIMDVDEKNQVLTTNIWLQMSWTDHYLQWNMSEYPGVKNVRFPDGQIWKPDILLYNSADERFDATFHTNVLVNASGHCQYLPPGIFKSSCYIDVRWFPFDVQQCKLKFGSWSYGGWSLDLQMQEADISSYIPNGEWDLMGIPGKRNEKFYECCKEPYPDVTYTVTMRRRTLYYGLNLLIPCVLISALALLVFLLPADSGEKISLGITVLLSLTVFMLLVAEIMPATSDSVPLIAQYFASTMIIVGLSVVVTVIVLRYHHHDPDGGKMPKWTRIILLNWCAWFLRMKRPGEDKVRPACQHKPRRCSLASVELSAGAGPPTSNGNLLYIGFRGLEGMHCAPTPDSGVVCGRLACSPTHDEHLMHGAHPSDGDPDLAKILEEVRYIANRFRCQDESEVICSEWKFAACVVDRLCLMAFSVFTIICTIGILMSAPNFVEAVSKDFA
In short: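 Rat PC12 cells in binding buffer (PBS, 1.0% FBS, 0.02% sodium azide), 0.1% DMSO; biotinylated α-bungarotoxin 10 nM final, 1 h at room temperature; nonspecific binding defined with 1.5 μM unlabeled toxin. After washing, phycoerythrin-streptavidin 1.0 μg/mL final, 15 min in the dark; read by FACS. Screened at 10 and 1 μM, then eight-point 3-fold dilution IC50; mean of two or more experiments.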

[23] = Clearance in mouse at 1 mg/kg, iv; format: ADME, organism-based; design: dose 1 mg/kg, route intravenous; settings: in vivo
Mus musculus [24] = assay: as §2, with “eosinophils” for “neutrophils”, “0.2” for “30”; format: functional, organism-based; design: dose 0.2 mg/kg; in short: as §3
Mus musculus [25] = assay: as §2, with “0.2” for “30”; format: functional, organism-based; design: dose 0.2 mg/kg; settings: Bronchoalveolar lavage; in short: as §3
Cytochrome P450 2D6 = Cytochrome P450 2D6 (Homo sapiens, UniProt P10635); assay: Inhibition of CYP2D6 (unknown origin); format: ADME; in short: as §1
Chain of Cytochrome P450 2D6 (P10635 whole entry): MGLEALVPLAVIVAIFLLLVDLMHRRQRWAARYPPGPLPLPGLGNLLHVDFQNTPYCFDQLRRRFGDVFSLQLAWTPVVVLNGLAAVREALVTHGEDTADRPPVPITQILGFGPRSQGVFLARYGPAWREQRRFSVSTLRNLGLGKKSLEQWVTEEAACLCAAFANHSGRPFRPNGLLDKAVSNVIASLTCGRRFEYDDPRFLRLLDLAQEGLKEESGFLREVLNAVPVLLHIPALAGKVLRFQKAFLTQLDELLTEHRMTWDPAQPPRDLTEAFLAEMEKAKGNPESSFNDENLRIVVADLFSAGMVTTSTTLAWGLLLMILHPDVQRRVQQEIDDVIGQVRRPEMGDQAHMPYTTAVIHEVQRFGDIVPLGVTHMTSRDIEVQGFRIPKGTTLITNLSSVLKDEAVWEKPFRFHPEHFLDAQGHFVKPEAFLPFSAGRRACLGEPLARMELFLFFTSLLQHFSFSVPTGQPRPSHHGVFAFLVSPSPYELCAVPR

[26] = target: Histamine H3 receptor (Homo sapiens) (UniProt Q9Y5N1); assay: Inhibition of human histamine H3 receptor at 10 uM; in short: as §4
Chain of Histamine H3 receptor (Homo sapiens) (Q9Y5N1 whole entry): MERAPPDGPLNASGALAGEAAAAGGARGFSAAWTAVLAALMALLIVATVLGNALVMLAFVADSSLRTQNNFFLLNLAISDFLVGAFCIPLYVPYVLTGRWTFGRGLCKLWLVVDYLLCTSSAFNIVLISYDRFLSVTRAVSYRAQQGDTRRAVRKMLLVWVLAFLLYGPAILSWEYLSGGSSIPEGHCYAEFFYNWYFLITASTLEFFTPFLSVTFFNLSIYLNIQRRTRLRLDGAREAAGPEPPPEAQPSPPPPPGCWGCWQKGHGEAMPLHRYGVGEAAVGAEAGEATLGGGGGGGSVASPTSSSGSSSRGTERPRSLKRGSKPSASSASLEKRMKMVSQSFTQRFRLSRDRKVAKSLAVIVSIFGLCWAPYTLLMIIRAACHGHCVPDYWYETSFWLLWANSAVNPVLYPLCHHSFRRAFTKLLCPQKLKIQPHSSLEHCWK

Mus musculus [27] = assay: as §2, with “eosinophils” for “neutrophils”, “1” for “30”; format: functional; in short: as §3

Chain of Cytochrome P450 3A4 (P08684 whole entry, canonical isoform): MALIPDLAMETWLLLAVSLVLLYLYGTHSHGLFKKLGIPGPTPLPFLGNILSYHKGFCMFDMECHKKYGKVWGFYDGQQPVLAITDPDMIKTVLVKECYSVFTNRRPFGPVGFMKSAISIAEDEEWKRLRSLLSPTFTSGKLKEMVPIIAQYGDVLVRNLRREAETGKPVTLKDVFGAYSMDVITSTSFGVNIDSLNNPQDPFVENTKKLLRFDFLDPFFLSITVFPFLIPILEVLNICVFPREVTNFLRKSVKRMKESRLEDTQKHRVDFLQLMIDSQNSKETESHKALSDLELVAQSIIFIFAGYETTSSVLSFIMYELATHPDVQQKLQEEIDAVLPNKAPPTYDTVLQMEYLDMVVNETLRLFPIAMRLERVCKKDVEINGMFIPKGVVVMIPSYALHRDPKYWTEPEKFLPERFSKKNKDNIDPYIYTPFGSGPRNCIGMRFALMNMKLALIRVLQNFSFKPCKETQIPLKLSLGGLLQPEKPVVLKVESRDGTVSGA

COc1ccc(NC(=O)N2CCNC[C@@H]2COc2cccnc2)cc1.Cl
IC50 (Cytochrome P450 3A4): > 100 µM | clearance [1]: 5.16 L/h/kg | inhibition (Mus musculus [2]): inactive | inhibition in vivo at 5 mg/kg (Mus musculus [3]): 63% | Cmax [4]: 0.95 µM | inhibition (Mus musculus [5]): inactive | half-life [6]: 1.73 h | Cmax [7]: 0.751 µg/mL | IC50 (Cytochrome P450 2C9): > 100 µM | inhibition in vivo at 5 mg/kg (Mus musculus [8]): 74% | IC50 (Cytochrome P450 1A2): > 100 µM | inhibition (Mus musculus [9]): inactive | inhibition (Mus musculus [10]): inactive | bioavailability [11]: 89% | inhibition in vivo at 1 mg/kg (Mus musculus [12]): 53% | inhibition in vivo at 5 mg/kg (Mus musculus [13]): 70% | half-life [14]: 1.22 h | IC50 (Cytochrome P450 2C19): > 100 µM | IC50 [15]: 31 µM | Kp [16]: ≤ 0.06 | inhibition [17]: 10% | half-life [18]: 0.65 h | inhibition in vivo at 1 mg/kg (Mus musculus [19]): 61% | bioavailability [20]: 76% | inhibition (Rattus norvegicus): 48% | half-life [21]: 2.35 h | IC50 [22]: 0.019 µM | clearance [23]: 6.18 L/h/kg | inhibition (Mus musculus [24]): inactive | inhibition (Mus musculus [25]): inactive | IC50 (Cytochrome P450 2D6): > 100 µM | inhibition [26]: 86% | inhibition in vivo at 1 mg/kg (Mus musculus [27]): 48%
